Type in all cases: functional, cell-based
Assay [1] deals with HGC-27. Briefly: Antiproliferative activity against human HGC27 cells after 72 hrs by MTT assay. To be noted: for IC50: HGC-27, 72 h. In a few lines: (§1)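 Human tumour lines HGC-27 (stomach), A-549 (lung), HeLa (cervical) and MV4-11 (leukemia) tested in a standard MTT assay, with taxol as positive control. Each assay repeated more than three times. IC50 calculated by the Reed and Muench method, reported as mean ± SD.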
In general terms: Formazan colour is commonly taken as a measure of viable cells.

In assay [2] the test system is HeLa. Briefly: Antiproliferative activity against human HeLa cells after 72 hrs by MTT assay. In a few lines: as §1
The subject of assay [3] is MV4-11. Put plainly: Antiproliferative activity against human MV411 cells after 72 hrs by MTT assay. To be noted: for IC50: MV4-11, 72 h. In a few lines:
as §1

In assay [4] the test system is A549. Briefly: Antiproliferative activity against human A549 cells after 72 hrs by MTT assay. To be noted: for IC50: A549, 72 h. In a few lines: as §1

SMILES strings stand for the structures. Active and inactive are the calls of the source. No cut-off for these calls is given here.

As to `C=C1[C@H]2[C@H]([C@H]([C@@]3(C)CO3)[C@@H](OC(=O)/C(C)=C\C)[C@H]1OC(=O)/C=C(\C)CC)[C@@H](CC)C(=O)[C@H]2OC(=O)C(C)CC` (some centres undefined), the outcome in assay [1], in assay [2], in assay [3] and in assay [4] was inactive.
Consider `C=C(C)[C@@H]1C[C@@]2(C)C(=CC1=O)CC[C@@H](OC(=O)/C(C)=C/C)[C@@H]2C`, for which the result in assay [1], in assay [2], in assay [3] and in assay [4] was inactive.
Consider `C=C(C(CC=C(C)C)OC(=O)/C(C)=C\C)[C@@H]1C[C@H](O)[C@](C)(OC)C(=O)[C@H]1OC(C)=O` (some centres undefined), for which the result in assay [1], in assay [2], in assay [3] and in assay [4] was inactive.
For `C=C(C)[C@@H]1C[C@@]2(C)C(=CC1=O)[C@@H](O)C[C@@H](OC(=O)/C(C)=C\C)[C@@H]2C`, the IC50 in assay [1] came to 2.1 µM; in assay [2], 2.4 µM; in assay [3], 0.5 µM; in assay [4], 6.3 µM.
For the molecule `C=C(C(CC=C(C)C)OC(=O)/C(C)=C\C)[C@@H]1[C@@H](O)[C@@H](OC(=O)/C(C)=C\C)[C@](C)(O)C(=O)[C@H]1OC(C)=O` (some centres undefined), the result in assay [1], in assay [2], in assay [3] and in assay [4] was inactive.
Take `C=C(C(CC=C(C)C)OC(=O)/C(C)=C\C)[C@@H]1C(=O)C(OC(C)=O)=C(C)[C@H](O)[C@H]1OC(=O)/C(C)=C\C` (some centres undefined): the IC50 in assay [1] is 2.2 µM; in assay [2] it was 6.3 µM; in assay [3] it was 2.9 µM; in assay [4] it was 9.8 µM.
With `C=C1[C@H]2[C@@H]([C@@H]([C@@H](C)OC)C(=O)[C@H]2OC(=O)C(C)CC)[C@H]([C@@]2(C)CO2)[C@@H](OC(=O)C(C)CC)[C@H]1OC(=O)/C=C(\C)CC` (some centres undefined), the outcome in assay [1], in assay [2], in assay [3] and in assay [4] was inactive.
As to `C/C=C(/C)C(=O)O[C@@H]1CCC2=CC(=O)[C@H]([C@]3(C)CO3)C[C@]2(C)[C@H]1C`, the result in assay [1], in assay [2], in assay [3] and in assay [4] was inactive.
Regarding `C=C(C)[C@@H]1C[C@@]2(C)C(=CC1=O)CC[C@@H](OC(=O)C=C(C)C)[C@@H]2C`, the result in assay [1], in assay [2], in assay [3] and in assay [4] was inactive.
As for `C=C(C(CC=C(C)C)OC(=O)/C(C)=C\C)[C@@H]1C[C@@H]2O[C@]2(C)C(=O)[C@@H]1OC(C)=O` (some centres undefined), the outcome in assay [1], in assay [2], in assay [3] and in assay [4] was inactive.
With `C/C=C(/C)C(=O)O[C@@H]1CCC2=CC(=O)[C@@H]([C@@]3(C)CO3)C[C@]2(C)[C@H]1C`, the outcome in assay [1], in assay [2], in assay [3] and in assay [4] was inactive.
For the molecule `C=C(C(CC=C(C)C)OC(=O)/C(C)=C\C)[C@@H]1[C@H](OC(=O)/C(C)=C\C)[C@@H]2O[C@]2(C)C(=O)[C@H]1OC(C)=O` (some centres undefined), the outcome in assay [1], in assay [2], in assay [3] and in assay [4] was inactive.
On to `C=C(C(CC=C(C)C)OC(=O)/C(C)=C\C)[C@H]1C[C@@H](O)C(C)=C(OC(C)=O)C1=O` (some centres undefined), for which the result in assay [1], in assay [2], in assay [3] and in assay [4] was inactive.
Turning to `C=C1[C@H]2[C@@H](/C(=C\C)C(=O)[C@H]2OC(=O)C(C)CC)[C@H]([C@@]2(C)CO2)[C@@H](OC(=O)CC(C)CC)[C@H]1OC(=O)/C=C(\C)CC` (some centres undefined), the result in assay [1], in assay [2], in assay [3] and in assay [4] was inactive.
As for `C=C1[C@H]2[C@@H]([C@@H]([C@@H](C)OC)C(=O)[C@H]2OC(=O)C(C)CC)[C@H]([C@@]2(C)CO2)[C@@H](OC(=O)/C(C)=C\C)[C@H]1OC(=O)/C=C(\C)CC` (some centres undefined), the result in assay [1], in assay [2], in assay [3] and in assay [4] was inactive.
Consider `C=C1[C@H]2[C@@H](/C(=C/C)C(=O)[C@H]2OC(=O)C(C)CC)[C@H]([C@@]2(C)CO2)[C@@H](OC(=O)/C(C)=C\C)[C@H]1OC(=O)/C=C(\C)CC` (some centres undefined), for which the result in assay [1], in assay [2], in assay [3] and in assay [4] was inactive.
`C=C1[C@@H]2[C@H](OC(=O)C(C)CC)[C@H](OC(C)=O)[C@H]([C@@H](C)OC(=O)C[C@@H](C)O)[C@H]2[C@H]([C@@]2(C)CO2)[C@@H](OC(=O)/C(C)=C\C)[C@H]1OC(=O)/C=C(\C)CC` (some centres undefined): the IC50 in assay [1] was determined as 6.1 µM; in assay [2], 8.4 µM; in assay [3] it was 9 µM; in assay [4] it was 12.5 µM.
As to `C=C(C)[C@@H]1C[C@@]2(C)C(=CC1=O)CC[C@@H](OC(=O)/C(C)=C\C)[C@@H]2C`, the outcome in assay [1], in assay [2], in assay [3] and in assay [4] was inactive.
Consider `C=C(C)[C@@H]1CCc2ccc(O)c(C)c2C1`, for which the result in assay [1], in assay [2], in assay [3] and in assay [4] was inactive.
As for `C=C(C(CC=C(C)C)OC(=O)/C(C)=C\C)[C@@H]1C[C@H](Cl)[C@](C)(O)C(=O)[C@H]1OC(C)=O` (some centres undefined), the outcome in assay [1], in assay [2], in assay [3] and in assay [4] was inactive.
Consider `C=C(C)[C@@H]1C[C@@]2(C)C(=CC1=O)[C@H](O)C[C@@H](OC(=O)/C(C)=C\C)[C@@H]2C`, for which the IC50 is 7.2 µM in assay [1], 5.7 µM in assay [2], 2.5 µM in assay [3] and 13.5 µM in assay [4].
As for `C=C(C(/C=C/C(C)(C)O)OC(=O)/C(C)=C\C)[C@@H]1[C@H](OC(=O)/C(C)=C\C)[C@@H]2O[C@]2(C)C(=O)[C@H]1OC(C)=O` (some centres undefined), the result in assay [1], in assay [2], in assay [3] and in assay [4] was inactive.
Turning to `C=C(C(CC=C(C)C)OC(=O)/C(C)=C\C)[C@@H]1[C@@H](O)[C@@H](OC(=O)/C(C)=C/C)[C@](C)(O)C(=O)[C@H]1OC(C)=O` (some centres undefined), the result in assay [1], in assay [2], in assay [3] and in assay [4] was inactive.
For `C=C1[C@@H]2[C@H](OC(=O)C(C)CC)[C@H](OC(C)=O)[C@H]([C@@H](C)OC(=O)C[C@@H](C)O)[C@H]2[C@H]([C@@]2(C)CO2)[C@@H](OC(=O)CC(C)CC)[C@H]1OC(=O)/C=C(\C)CC` (some centres undefined), the outcome in assay [1], in assay [2], in assay [3] and in assay [4] was inactive.
For the molecule `C=C1[C@H]2[C@@H](/C(=C/C)C(=O)[C@H]2OC(=O)C(C)CC)[C@H]([C@@]2(C)CO2)[C@@H](OC(=O)C(C)CC)[C@H]1OC(=O)/C=C(\C)CC` (some centres undefined), the result in assay [1], in assay [2], in assay [3] and in assay [4] was inactive.
As to `C=C(C(CC=C(C)C)OC(=O)/C(C)=C\C)[C@@H]1C[C@H](O)[C@](C)(OC)C(=O)[C@H]1OC(=O)/C(C)=C\C` (some centres undefined), the result in assay [1], in assay [2], in assay [3] and in assay [4] was inactive.
For `C=C(C(CC=C(C)C)OC(=O)/C(C)=C\C)[C@@H]1[C@@H](O)[C@@H]2O[C@]2(C)C(=O)[C@H]1OC(C)=O` (some centres undefined), the outcome in assay [1], in assay [2], in assay [3] and in assay [4] was inactive.
Regarding `C=C1[C@H]2[C@@H](/C(=C\C)C(=O)[C@H]2OC(=O)C(C)CC)[C@H]([C@@]2(C)CO2)[C@@H](OC(=O)/C(C)=C\C)[C@H]1OC(=O)/C=C(\C)CC` (some centres undefined), the outcome in assay [1], in assay [2], in assay [3] and in assay [4] was inactive.
On to `C/C=C(/C)C(=O)OC1=C(C)[C@H](O)C/C(=C(/C)C(CC=C(C)C)OC(=O)/C(C)=C\C)C1=O` (some centres undefined), for which the outcome in assay [1], in assay [2], in assay [3] and in assay [4] was inactive.
On to `C=C(c1ccc(C)c(O)c1O)C(CC=C(C)C)OC(=O)/C(C)=C\C` (centres undefined), for which the outcome in assay [1], in assay [2], in assay [3] and in assay [4] was inactive.
In the case of `C=C(C)[C@@H]1C[C@@]2(C)C(=CC1=O)CC[C@@H](OC(=O)CC(C)CC)[C@@H]2C` (some centres undefined), the 50% inhibitory concentration (IC50) in assay [1] amounted to 3.6 µM; in assay [2], 3.3 µM; in assay [3], 1.1 µM; in assay [4] it was 6.6 µM.

As usually defined, the IC50 is the concentration needed to halve the response being measured. A high value points to weaker potency.
